Laboratory results: ChEMBL document CHEMBL1142992, “Discovery of diaryl imidazolidin-2-one derivatives, a novel class of muscarinic M3 selective antagonists (Part 1)” (J Med Chem, 2007)
Activity calls are given as the source filed them.

Key:
[1] = biological target: T1, Muscarinic acetylcholine receptor M2 (Homo sapiens) (UniProt P08172); test: Displacement of [3H]N-methyl-scopolamine from human muscarinic M2 receptor expressed in CHO K1 cells at 10 uM; format: cell-based
T1 sequence (whole entry): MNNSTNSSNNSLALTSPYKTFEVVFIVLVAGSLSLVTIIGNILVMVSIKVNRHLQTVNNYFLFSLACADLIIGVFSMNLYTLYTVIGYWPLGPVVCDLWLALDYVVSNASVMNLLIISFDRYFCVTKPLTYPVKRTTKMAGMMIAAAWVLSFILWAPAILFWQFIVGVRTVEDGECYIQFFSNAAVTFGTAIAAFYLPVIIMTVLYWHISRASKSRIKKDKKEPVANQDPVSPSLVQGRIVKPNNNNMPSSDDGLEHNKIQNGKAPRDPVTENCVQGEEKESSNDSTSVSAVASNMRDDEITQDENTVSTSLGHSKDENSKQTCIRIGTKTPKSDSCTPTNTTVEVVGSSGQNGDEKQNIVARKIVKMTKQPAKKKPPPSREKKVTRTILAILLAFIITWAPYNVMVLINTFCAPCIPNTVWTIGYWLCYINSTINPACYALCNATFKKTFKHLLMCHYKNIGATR

[2] = biological target: T2, Muscarinic acetylcholine receptor M2 (Homo sapiens, UniProt P08172); test: Displacement of [3H]N-methyl-scopolamine from human muscarinic M2 receptor expressed in CHO K1 cells; format: cell-based
T2 sequence (P08172 whole entry): T1 sequence (whole entry)
Summary of the method: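 Membranes from CHO-K1 cells expressing human M2 receptor, homogenized and stored at -80 °C, resuspended in 50 mM Tris-HCl pH 7.4, 2.5 mM MgCl2, 1 mM EDTA. [3H]-N-methyl scopolamine 0.1-0.3 nM; nonspecific binding with cold N-methyl scopolamine. 10-point curves in duplicate, 60 min at room temperature, filtration through GF/B, scintillation counting.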

[3] = Intrinsic clearance in rat liver microsomes; format: ADME, Microsome
Summary of the method: (§1)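 Human or rat liver microsomes at 0.5 mg/mL final, preincubated with 0.5 µM test compound in phosphate buffer pH 7.4 for 10 min at 37 °C. Clearance reported as mL/min/g liver.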

[4] = Permeability across human Caco-2 cell membrane; format: ADME, cell-based
Summary of the method: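 Caco-2 monolayers grown 21 days on polycarbonate inserts. Integrity checked by TEER (1000 Ω) and sodium fluorescein leakage. Compound at 50 µM in 1% DMSO applied apically, 2 h at 37 °C. Apical and basolateral samples measured by LC-MS/MS. Papp = CbVb/(C0·A·t).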

[5] = Intrinsic clearance in human liver microsomes; format: ADME, Microsome; summary of the method: as §1
[6] = biological target: Muscarinic acetylcholine receptor M3 (Homo sapiens) (UniProt P20309); test: Displacement of [3H]N-methyl-scopolamine from human muscarinic M3 receptor expressed in CHO K1 cells at 10 uM; format: cell-based
Muscarinic acetylcholine receptor M3 (Homo sapiens), sequence (P20309 whole entry, looked up): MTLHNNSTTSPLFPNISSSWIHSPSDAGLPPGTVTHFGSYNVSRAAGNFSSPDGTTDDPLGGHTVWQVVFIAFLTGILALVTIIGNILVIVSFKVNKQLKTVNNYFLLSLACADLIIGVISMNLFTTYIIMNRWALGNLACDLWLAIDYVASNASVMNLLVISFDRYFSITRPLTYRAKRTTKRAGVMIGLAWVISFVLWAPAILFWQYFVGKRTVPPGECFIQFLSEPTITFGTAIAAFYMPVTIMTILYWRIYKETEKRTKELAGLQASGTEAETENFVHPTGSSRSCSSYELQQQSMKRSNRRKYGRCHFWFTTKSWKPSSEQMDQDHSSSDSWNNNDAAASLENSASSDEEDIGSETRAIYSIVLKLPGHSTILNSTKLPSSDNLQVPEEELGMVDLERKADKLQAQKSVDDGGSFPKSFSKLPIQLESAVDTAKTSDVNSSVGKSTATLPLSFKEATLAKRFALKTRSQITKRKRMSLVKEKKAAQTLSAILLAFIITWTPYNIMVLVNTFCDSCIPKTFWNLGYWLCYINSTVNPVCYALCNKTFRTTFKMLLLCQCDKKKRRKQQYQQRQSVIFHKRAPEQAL

Cytochrome P450 3A4 = Cytochrome P450 3A4 (Homo sapiens, UniProt P08684); test: Inhibition of human CYP3A4 expressed in insect cells; format: ADME
Cytochrome P450 3A4, sequence (P08684 whole entry, canonical isoform): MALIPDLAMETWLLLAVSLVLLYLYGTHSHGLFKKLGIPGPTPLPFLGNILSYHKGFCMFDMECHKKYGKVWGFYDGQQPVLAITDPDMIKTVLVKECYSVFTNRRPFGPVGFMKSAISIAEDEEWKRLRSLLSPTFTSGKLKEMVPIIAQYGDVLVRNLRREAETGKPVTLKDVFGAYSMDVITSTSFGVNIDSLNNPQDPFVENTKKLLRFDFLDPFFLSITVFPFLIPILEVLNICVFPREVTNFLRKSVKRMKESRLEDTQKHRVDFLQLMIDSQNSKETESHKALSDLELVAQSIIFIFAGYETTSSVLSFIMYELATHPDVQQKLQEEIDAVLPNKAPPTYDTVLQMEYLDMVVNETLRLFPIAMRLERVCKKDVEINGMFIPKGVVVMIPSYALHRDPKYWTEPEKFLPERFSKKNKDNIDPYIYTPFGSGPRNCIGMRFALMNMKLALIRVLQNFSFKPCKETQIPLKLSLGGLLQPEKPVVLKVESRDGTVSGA
Summary of the method: (§2)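 Insect-cell microsomes expressing human CYP1A2, 2C9, 2C19, 2D6 or 3A4, each with an isoform-specific fluorogenic substrate in 0.35 M potassium phosphate pH 7.4. […] Inhibitor serially diluted; plates prewarmed 10 min at 37 °C. Reaction stopped with acetonitrile/Tris, read by fluorescence. IC50 from nonlinear regression. Positive controls: furafylline, sulfaphenazole, tranylcypromine, quinidine, ketoconazole.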

Cytochrome P450 2C9 = Cytochrome P450 2C9 (Homo sapiens, UniProt P11712); test: Inhibition of human CYP2C9 expressed in insect cells; format: ADME; summary of the method: as §2
Cytochrome P450 2C9, sequence (P11712 whole entry): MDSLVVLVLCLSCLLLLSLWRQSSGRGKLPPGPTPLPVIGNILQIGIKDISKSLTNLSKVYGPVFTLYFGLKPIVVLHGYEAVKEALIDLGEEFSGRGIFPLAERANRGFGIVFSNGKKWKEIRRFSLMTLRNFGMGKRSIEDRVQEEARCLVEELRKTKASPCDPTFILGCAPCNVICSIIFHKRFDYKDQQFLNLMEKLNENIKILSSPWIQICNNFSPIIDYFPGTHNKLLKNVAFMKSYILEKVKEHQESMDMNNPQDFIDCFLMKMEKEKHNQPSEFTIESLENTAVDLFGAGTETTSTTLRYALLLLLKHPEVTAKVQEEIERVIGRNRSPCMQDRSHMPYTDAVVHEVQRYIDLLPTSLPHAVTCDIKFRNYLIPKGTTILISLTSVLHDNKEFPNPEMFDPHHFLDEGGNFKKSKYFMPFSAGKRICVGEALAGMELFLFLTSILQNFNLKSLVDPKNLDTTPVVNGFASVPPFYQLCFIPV

Cytochrome P450 1A2 = biological target: T3, Cytochrome P450 1A2 (Homo sapiens, UniProt P05177); test: Inhibition of human CYP1A2 expressed in insect cells; format: ADME; summary of the method: as §2
T3 sequence (P05177 whole entry): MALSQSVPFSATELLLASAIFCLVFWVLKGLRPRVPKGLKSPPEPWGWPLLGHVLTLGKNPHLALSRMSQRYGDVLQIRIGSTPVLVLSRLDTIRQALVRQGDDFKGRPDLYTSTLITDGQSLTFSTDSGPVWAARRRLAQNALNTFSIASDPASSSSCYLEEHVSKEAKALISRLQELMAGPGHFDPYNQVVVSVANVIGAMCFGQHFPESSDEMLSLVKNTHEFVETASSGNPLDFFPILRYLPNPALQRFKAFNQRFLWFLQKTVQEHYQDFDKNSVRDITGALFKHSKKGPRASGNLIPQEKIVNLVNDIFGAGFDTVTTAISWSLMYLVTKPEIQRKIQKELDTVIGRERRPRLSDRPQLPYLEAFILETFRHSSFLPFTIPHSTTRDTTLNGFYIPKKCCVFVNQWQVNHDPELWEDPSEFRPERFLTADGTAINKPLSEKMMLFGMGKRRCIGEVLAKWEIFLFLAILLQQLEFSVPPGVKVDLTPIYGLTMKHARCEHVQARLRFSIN

Cytochrome P450 2D6 = Cytochrome P450 2D6 (Homo sapiens, UniProt P10635); test: Inhibition of human CYP2D6 expressed in insect cells; format: ADME; summary of the method: as §2
Cytochrome P450 2D6, sequence (P10635 whole entry): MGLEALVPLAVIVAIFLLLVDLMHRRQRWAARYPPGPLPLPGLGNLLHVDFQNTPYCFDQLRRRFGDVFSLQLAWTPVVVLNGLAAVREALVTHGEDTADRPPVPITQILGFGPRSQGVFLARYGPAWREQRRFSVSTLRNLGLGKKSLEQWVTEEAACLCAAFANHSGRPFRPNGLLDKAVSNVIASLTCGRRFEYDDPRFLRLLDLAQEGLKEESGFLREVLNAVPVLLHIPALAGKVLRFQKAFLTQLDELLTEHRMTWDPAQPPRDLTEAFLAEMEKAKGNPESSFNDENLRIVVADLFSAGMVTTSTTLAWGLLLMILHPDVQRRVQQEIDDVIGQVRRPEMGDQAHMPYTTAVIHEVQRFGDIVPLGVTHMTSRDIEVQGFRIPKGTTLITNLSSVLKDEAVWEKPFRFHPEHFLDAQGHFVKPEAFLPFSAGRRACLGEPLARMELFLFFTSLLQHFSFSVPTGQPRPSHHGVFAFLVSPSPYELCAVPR

Cytochrome P450 2C19 = Cytochrome P450 2C19 (Homo sapiens, UniProt P33261); test: Inhibition of human CYP2C19 expressed in insect cells; format: ADME; summary of the method: as §2
Cytochrome P450 2C19, sequence (P33261 whole entry): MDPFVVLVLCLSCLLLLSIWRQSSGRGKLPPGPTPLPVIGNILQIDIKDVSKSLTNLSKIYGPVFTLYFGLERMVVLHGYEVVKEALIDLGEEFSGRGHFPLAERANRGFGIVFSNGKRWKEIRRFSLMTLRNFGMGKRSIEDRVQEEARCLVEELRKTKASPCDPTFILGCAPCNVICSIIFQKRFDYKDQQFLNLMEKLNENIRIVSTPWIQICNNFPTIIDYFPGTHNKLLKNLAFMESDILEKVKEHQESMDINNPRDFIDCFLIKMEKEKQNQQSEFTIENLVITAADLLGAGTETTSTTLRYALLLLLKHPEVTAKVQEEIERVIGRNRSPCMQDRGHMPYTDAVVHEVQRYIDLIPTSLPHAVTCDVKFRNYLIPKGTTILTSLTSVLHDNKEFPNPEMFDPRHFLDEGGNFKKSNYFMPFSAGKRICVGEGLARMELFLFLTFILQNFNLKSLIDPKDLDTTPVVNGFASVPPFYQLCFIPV

[7] = biological target: T4, Muscarinic acetylcholine receptor M2 (Rattus norvegicus) (UniProt P10980); test: Antagonist activity at muscarinic M2 receptor in rat left atria assessed as contraction of methacholine-induced relaxation upto 0.1 uM relative to EFS; format: functional
T4 sequence (whole entry): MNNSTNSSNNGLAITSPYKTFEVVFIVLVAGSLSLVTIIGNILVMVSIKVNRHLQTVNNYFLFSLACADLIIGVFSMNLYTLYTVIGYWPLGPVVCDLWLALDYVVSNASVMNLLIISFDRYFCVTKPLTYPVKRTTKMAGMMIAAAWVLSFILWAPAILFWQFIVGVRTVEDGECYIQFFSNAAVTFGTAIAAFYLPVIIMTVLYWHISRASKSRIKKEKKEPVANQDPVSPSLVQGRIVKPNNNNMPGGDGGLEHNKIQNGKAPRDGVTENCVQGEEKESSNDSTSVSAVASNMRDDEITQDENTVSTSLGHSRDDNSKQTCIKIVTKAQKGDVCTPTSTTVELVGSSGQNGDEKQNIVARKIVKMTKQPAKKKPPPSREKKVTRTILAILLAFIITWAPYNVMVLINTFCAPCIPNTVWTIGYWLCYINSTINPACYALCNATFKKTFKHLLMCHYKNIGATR
Summary of the method: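 Female rat left atrium in Krebs-Henseleit at 33 °C, resting tension 0.5 g, eserine 1 µM present. Paced by EFS at 1 Hz, 5 ms pulses, 1.5× threshold voltage to give a stable basal force. Methacholine concentration-response curves run alone or with antagonist at 0.01-0.1 µM. Response read as delta % of basal force of contraction; mean ± SEM, n = 6-7.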

[8] = biological target: Muscarinic acetylcholine receptor M3 (Rattus norvegicus) (UniProt P08483); settings: filed as antagonist
Muscarinic acetylcholine receptor M3 (Rattus norvegicus), sequence (P08483 whole entry, looked up): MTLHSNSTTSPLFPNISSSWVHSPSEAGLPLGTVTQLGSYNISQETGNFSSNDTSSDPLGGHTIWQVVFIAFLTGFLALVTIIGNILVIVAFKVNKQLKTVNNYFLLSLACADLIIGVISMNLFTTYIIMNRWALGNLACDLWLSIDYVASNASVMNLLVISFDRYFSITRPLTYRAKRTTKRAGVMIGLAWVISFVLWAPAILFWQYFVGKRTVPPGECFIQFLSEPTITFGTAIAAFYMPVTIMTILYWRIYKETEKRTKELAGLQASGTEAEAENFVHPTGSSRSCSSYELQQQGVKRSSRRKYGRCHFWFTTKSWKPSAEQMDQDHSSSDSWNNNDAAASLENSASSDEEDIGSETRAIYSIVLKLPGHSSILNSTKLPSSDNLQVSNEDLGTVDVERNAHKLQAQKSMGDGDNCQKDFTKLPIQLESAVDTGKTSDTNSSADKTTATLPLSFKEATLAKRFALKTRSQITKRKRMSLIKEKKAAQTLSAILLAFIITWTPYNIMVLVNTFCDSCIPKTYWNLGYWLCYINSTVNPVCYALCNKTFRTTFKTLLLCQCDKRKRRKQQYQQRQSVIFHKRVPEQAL

COc1ccc(C2(c3ccc(OC)cc3)CN(C3CCN(Cc4ccccc4)CC3)C(=O)N2)cc1
inhibition [1]: < 50%

O=C1NC(c2ccccc2)(c2ccccc2)CN1C1CCN(CCOc2ccccc2)CC1
Ki [2]: 0.328 µM (antagonist)

O=C1NC(c2ccccc2)(c2ccccc2)CN1C1CCN(Cc2cccs2)CC1
Ki [2]: 0.927 µM (antagonist)

O=C1NC(c2ccccc2)(c2ccccc2)CN1C1CCN(Cc2ccccc2Cl)CC1
inhibition [1]: < 50%

O=C1NC(c2ccccc2)(c2ccccc2)CN1C1CCN(CC2CCCCC2)CC1
inhibition [1]: < 50%

O=C1NC(c2ccccc2)(c2ccccc2)CN1C1CCN(CCc2ccccc2)CC1
Ki [2]: 0.411 µM (antagonist)

O=C1N(C2CCN(Cc3ccccc3)CC2)CC(c2ccccc2)N1Cc1ccccc1 (stereo unspecified)
Ki [2]: 0.629 µM (antagonist)

O=C1NC(c2ccccc2)(c2ccccc2)CN1C1CCCN(Cc2ccccc2)CC1 (stereo unspecified)
Ki [2]: 0.002 µM (antagonist)

O=C1NC(c2ccccc2)(c2ccccc2)C(=O)N1C1CCN(Cc2ccccc2)CC1
inhibition [1]: < 50%

O=C1NC(c2cccs2)(c2cccs2)CN1C1CCN(Cc2ccccc2)CC1
CLint scaled [3]: 23.7 mL/min/g
Papp [4]: > 5 ×10⁻⁶ cm/s
CLint scaled [5]: 2.3 mL/min/g

O=C1NC(c2ccccc2)(c2ccccc2)CN1C1CC2CCC(C1)N2Cc1ccccc1 (stereo unspecified)
Ki [2]: 0.065 µM (antagonist)

C#CCN1CCC(N2CC(c3ccccc3)(c3ccccc3)NC2=O)CC1
inhibition [6]: < 50%

O=C1NC(c2ccccc2)(c2ccccc2)CN1C1CCN(Cc2c[nH]cn2)CC1
inhibition [1]: < 50%

CN1CCC(N2CC(c3ccccc3)(c3ccccc3)NC2=O)CC1
Ki [2]: 2.92 µM (antagonist)

O=C1NC(c2ccccc2)(c2ccccc2)CN1[C@@H]1CCN(Cc2ccccc2)C1
Ki [2]: 0.0822 µM (antagonist)

COc1ccc(CN2CCC(N3CC(c4ccccc4)(c4ccccc4)NC3=O)CC2)cc1
Ki [2]: 0.49 µM (antagonist)

N#Cc1cccc(CN2CCC(N3CC(c4ccccc4)(c4ccccc4)NC3=O)CC2)c1
inhibition [1]: < 50%

O=C1NC(c2ccccc2)(c2ccccc2)CN1C1CCN(Cc2cc(Cl)cc(Cl)c2)CC1
inhibition [6]: < 50%

O=C1OC(c2ccccc2)(c2ccccc2)CN1C1CCN(Cc2ccccc2)CC1
Ki [2]: 0.908 µM (antagonist)

O=C(c1cccc(Cl)c1)N1CCC(N2CC(c3ccccc3)(c3ccccc3)NC2=O)CC1
inhibition [6]: < 50%

O=C1NC(c2ccccc2)(c2ccccc2)CN1C1CCN(c2ccccc2)CC1
inhibition [1]: < 50%

O=C1NC(c2ccccc2)(c2ccccc2)CN1C1CCN(Cc2cccnc2)CC1
Ki [2]: 0.302 µM (antagonist)

O=C1NC(c2ccccc2)(c2ccccc2)CN1C1CCN(Cc2ccccc2)CC1
CLint scaled [3]: 4.7 mL/min/g
Papp [4]: > 5 ×10⁻⁶ cm/s
CLint scaled [5]: 1.1 mL/min/g

O=C1NC(c2ccccc2)(c2ccccc2)CN1C1CCN(Cc2cccc(OC(F)(F)F)c2)CC1
inhibition [1]: < 50%

O=C1NC(c2ccccc2)(c2ccccc2)CN1C1CCN(Cc2ccc(Cl)cc2)CC1
Ki [2]: 0.296 µM (antagonist)

O=C1NC(c2ccccc2)(c2ccccc2)CN1C1CCN(Cc2cccc(O)c2)CC1
Ki [2]: 0.0479 µM (antagonist)

O=C1NC(c2ccccc2)(c2ccccc2)CN1C1CCCN(Cc2ccccc2)C1 (stereo unspecified)
inhibition [1]: < 50%

O=C1NC(c2cccs2)(c2cccs2)CN1C1CCN(Cc2cccc(F)c2)CC1
CLint scaled [3]: 13.8 mL/min/g
Papp [4]: ≤ 1 ×10⁻⁶ cm/s
CLint scaled [5]: 0.95 mL/min/g

CN1C(=O)N(C2CCN(Cc3ccccc3)CC2)CC1(c1ccccc1)c1ccccc1
Ki [2]: 0.52 µM (antagonist)

O=C1NC(C2CCCCC2)(C2CCCCC2)CN1C1CCN(Cc2ccccc2)CC1
inhibition [6]: < 50%

COc1ccccc1CN1CCC(N2CC(c3ccccc3)(c3ccccc3)NC2=O)CC1
inhibition [1]: < 50%

O=C1NC(c2ccccc2)(c2ccccc2)CN1C1CCN(Cc2cccc(F)c2)CC1
Ki [2]: 0.302 µM (antagonist)

O=C1NC(c2ccccc2)(c2ccccc2)CN1C1CCN(Cc2cccc(C(F)(F)F)c2)CC1
inhibition [1]: < 50%

Cc1cccc(CN2CCC(N3CC(c4ccccc4)(C4CCCCC4)NC3=O)CC2)c1 (stereo unspecified)
Ki [2]: 0.166 µM (antagonist)

O=C1NC(c2ccccc2)(C2CCCCC2)CN1C1CCN(Cc2cccc(Cl)c2)CC1 (stereo unspecified)
Ki [2]: 0.515 µM (antagonist)

O=C1NC(c2ccc(F)cc2)(c2ccc(F)cc2)CN1C1CCN(Cc2cccc(F)c2)CC1
IC50 (Cytochrome P450 3A4): > 100 µM
IC50 (Cytochrome P450 2C9): 7.3 µM
IC50 (Cytochrome P450 1A2): > 100 µM
CLint scaled [3]: 1.4 mL/min/g
Papp [4]: > 5 ×10⁻⁶ cm/s
IC50 (Cytochrome P450 2D6): 12 µM
IC50 (Cytochrome P450 2C19): 17.4 µM
CLint scaled [5]: 0.78 mL/min/g

O=C1NC(c2ccccc2)(c2ccccc2)CN1[C@H]1CCN(Cc2ccccc2)C1
Ki [2]: 2.27 µM (antagonist)

O=C1NC(c2ccc(F)cc2)(c2ccc(F)cc2)CN1C1CCN(Cc2ccccc2)CC1
IC50 (Cytochrome P450 3A4): 91.9 µM
IC50 (Cytochrome P450 2C9): 7 µM
IC50 (Cytochrome P450 1A2): > 100 µM
CLint scaled [3]: 2 mL/min/g
Papp [4]: > 5 ×10⁻⁶ cm/s
IC50 (Cytochrome P450 2D6): 4.7 µM
Activity [7]: inactive
IC50 (Cytochrome P450 2C19): 12.9 µM
CLint scaled [5]: 0.56 mL/min/g

COc1cccc(CN2CCC(N3CC(c4ccccc4)(c4ccccc4)NC3=O)CC2)c1
Ki [2]: 0.695 µM (antagonist)

O=C1NC(c2ccc(F)cc2)(c2ccc(F)cc2)CN1C1CCN(Cc2cccc(Cl)c2)CC1
IC50 (Cytochrome P450 3A4): > 100 µM
IC50 (Cytochrome P450 2C9): 4.2 µM
IC50 (Cytochrome P450 1A2): > 100 µM
CLint scaled [3]: 1.8 mL/min/g
Papp [4]: < 1 ×10⁻⁶ cm/s
IC50 (Cytochrome P450 2D6): 5.3 µM
IC50 (Cytochrome P450 2C19): 17.7 µM
CLint scaled [5]: 0.87 mL/min/g

O=C1NC(Cc2ccccc2)(Cc2ccccc2)CN1C1CCN(Cc2ccccc2)CC1
Ki [2]: 2.95 µM (antagonist)

Cc1ccc(O)c([C@H](CCN(C(C)C)C(C)C)c2ccccc2)c1
pKb [8]: 8.86

Nc1cccc(CN2CCC(N3CC(c4ccccc4)(c4ccccc4)NC3=O)CC2)c1
Ki [2]: 0.182 µM (antagonist)
